NSD2 inh: blocks human histone methyltransferase NSD2. O96028. NSD2 peptide methylation, AlphaScreen, 120 min. inhibition, % at 12.5 µM. 0.54% of 310,000 active. AID 743445; in the data active = inhibition above about 50%
UBC9 SUMO inh: SUMOylation inhibition. 0.36% of 290,000 active. inhibition, % at 35 µM. AID 2006. HTRF SUMOylation assay, SAE1/SAE2 + UBC9, in vitro. P63279; in the data active = inhibition above about 50%, passing the limit was not always enough
Target sequence (P63279 whole entry, looked up): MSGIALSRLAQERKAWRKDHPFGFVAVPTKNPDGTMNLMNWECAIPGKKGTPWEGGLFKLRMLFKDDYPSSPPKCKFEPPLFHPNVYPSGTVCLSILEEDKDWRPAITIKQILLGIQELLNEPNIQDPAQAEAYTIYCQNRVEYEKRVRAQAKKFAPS
CTSL1 counter: blocks F. hepatica cathepsin L1 in PFM18AAP counter-screen; recombinant F. hepatica cathepsin L1, Z-Leu-Arg-MCA fluorescence; inhibition, % at 5.96 µM; 0.49% of 300,000 active;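 active = inhibition above the mean of all tested compounds plus 3 SD, set per screening campaign, cut at about 17% in these data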;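 note: 0% = plate median of test compound wells and 100% = 1 µM Z-Phe-Ala-diazomethylketone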
TDP2 absorb: blocks human TDP2 phosphodiesterase activity | recombinant TDP2, T5PNP hydrolysis, p-nitrophenol absorbance 415 nm | inhibition, % at 12.8 µM | 0.34% of 370,000 active | AID 720702;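 active = inhibition above the mean of all tested compounds plus 3 SD, set per campaign, cut at about 25% in these data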;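 note: 0% = DMSO with enzyme and 100% = buffer with substrate but no TDP2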
Target sequence (O95551 whole entry, looked up): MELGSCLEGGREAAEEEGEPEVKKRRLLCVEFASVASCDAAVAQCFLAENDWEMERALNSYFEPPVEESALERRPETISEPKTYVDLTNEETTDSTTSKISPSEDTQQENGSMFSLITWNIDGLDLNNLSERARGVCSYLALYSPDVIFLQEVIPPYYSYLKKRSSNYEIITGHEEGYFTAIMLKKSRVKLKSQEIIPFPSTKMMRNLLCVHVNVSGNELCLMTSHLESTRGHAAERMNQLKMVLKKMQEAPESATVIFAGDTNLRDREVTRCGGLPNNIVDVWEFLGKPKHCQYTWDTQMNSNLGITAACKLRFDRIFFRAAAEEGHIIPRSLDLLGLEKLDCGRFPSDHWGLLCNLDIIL
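System – recombinant human TDP2 · Amount – 120 nM TDP2 per well · Buffer or medium – Mg2+-containing Tris-HCl buffer, pH 7.5 · Reagent – T5PNP substrate, 5 mM · Dosing – 12.8 µM single point, 1% DMSO · Incubation – 2 h at 37 °C · Measured by – epi absorbance · Read-out basis – percent inhibition · Benchmarks – high control without enzyme, low control DMSO plus TDP2 · Repeats – singlicate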
The depositor's hits bear a star; x = no result shown. Only some compounds are listed: those with a hit (about 1.2% of all), similar ones and a draw of the others.

SMILES | NSD2 inh | UBC9 SUMO inh | CTSL1 counter | TDP2 absorb
CN(C)/C=N/c1nc2nccc(-c3cccc(Cl)c3)n2n1 | -4 | 50* | 2 | 6
CCS(=O)(=O)c1ccccc1C(=O)NC1CCCc2ccccc21 (configuration not stated) | 0 | 25 | -2 | 2
O=C(CCSc1ccccn1)c1ccccc1 | -2 | -4 | 19* | -4
CCC/C=C/c1ccc(CN2C(CC(C)C)C(=O)N(Cc3cn(Cc4ccco4)nn3)CCS2(=O)=O)cc1 (configuration not stated) | x | x | x | -3
O=C1NC(=O)/C(=C\c2ccc(O)cc2O)S1 | 102* | 38 | -1 | 4
CC1=Nc2ccccc2/C1=C\c1nc(-c2ccc(C(F)(F)F)cc2)oc1O | 4 | 30 | 2 | 6
COC1=C/C(=C/c2c(N)n3nc(CC(=O)N4CCCC4)sc3nc2=O)C=CC1=O | 6 | 12 | 8 | -6
Cc1ccc(S(=O)(=O)N2C[C@H]3N(C(=O)OC(C)C)N(C(=O)OC(C)C)C[C@H](OC(=O)NCc4ccccc4F)[C@@]3(O)C2)cc1 | x | x | x | -5
COc1ccc2oc(=N)c(C(=O)Nc3ccccc3Cl)cc2c1 | 1 | 13 | 20* | 1
CC(C)=CCc1cc(-c2oc3cc(O)cc(O)c3c(=O)c2O)ccc1O | x | x | -2 | -5
CCN(CC)S(=O)(=O)c1ccc(N2CCOCC2)c(NC(=O)CC(C)(C)C)c1 | -2 | -18 | 0 | -5
COc1cc(N(C(C)=O)c2ccc(O)cc2)c2ncccc2c1 | -4 | x | x | -4
Cc1ccc(/C=C/C(=O)N2CCN(S(=O)(=O)c3ccc(C)c(C)c3)CC2)o1 | -1 | 21 | 6 | 6
COC(=O)c1cc2c(c3c4cc(C)ccc4n(S(=O)(=O)c4ccc(C)cc4)c13)C(=O)N(Cc1ccccc1OC)C2 | x | x | x | 0
CCCOC1CCCN(C(=O)c2ccc3oc(C(C)C)nc3c2)C1 (configuration not stated) | -2 | -3 | 0 | 9
O=C(Nc1nnc(-c2ccccc2F)s1)Nc1ccccc1F | x | 10 | -4 | -10
CCCCCC1CCC(C(=O)NCCN2CCOCC2)CC1 (configuration not stated) | 2 | 0 | 4 | 14
CCC1CCC(C(=O)NC(C(=O)NCCN2CCOCC2)C(C)C)CC1 (configuration not stated) | -3 | 14 | 30* | -5
CCS(=O)(=O)C1=NN2C(=N)/C(=C\c3ccc(SCc4ccco4)o3)C(=O)N=C2S1 | 95* | 62* | x | 17
NC(=S)N/N=C1\CCOc2ccc(Cl)cc21 | 0 | 9 | 63* | -2
N/C(=N\OS(=O)(=O)c1ccccc1)c1cccnc1 | 2 | 17 | -4 | 4
COc1ccc(-n2nnnc2SCC(=O)c2ccc(O)c(O)c2)cc1 | -1 | -5 | -2 | -7
C#CCN1C(=O)C(O)(CC(=O)/C=C/C=C/c2ccccc2)c2ccccc21 (configuration not stated) | -1 | 4 | 39* | 2
N#Cc1ccc(S(=O)(=O)N2CCCc3nc(-c4ccccc4)ccc32)cc1 | 0 | x | x | 12
COc1ccc(C2=NN(C(N)=S)C(c3ccco3)C2)cc1 (configuration not stated) | 4 | 21 | 62* | 4
SMILES | NSD2 inh | UBC9 SUMO inh | CTSL1 counter | TDP2 absorb
CC1(C(=O)NCc2ccccc2Br)CCN1Cc1ccc2ccccc2c1 (configuration not stated) | 0 | x | x | 0
O=C(c1ccco1)N(CCC(c1ccccc1)c1ccco1)Cc1ccccc1 (configuration not stated) | 1 | 28 | 31* | 0
CC(C)c1ccc(S(=O)(=O)/N=C2\C=C(NS(=O)(=O)c3ccccc3)C(=O)c3ccccc32)cc1 | 112* | 33 | 2 | 25*
O=C(N/N=C\C=C\c1ccc([N+](=O)[O-])o1)c1cccs1 | 3 | 51* | x | -16
O=C(N/N=C/c1cn[nH]c1-c1ccc(Cl)cc1)c1ccc([N+](=O)[O-])cc1 | 15 | -19 | -3 | 0
COC(=O)[C@]12C[C@H](CC(=O)NCc3cccs3)C(=O)N(Cc3ccc(Cl)cc3Cl)C1=C[C@H](C(C)C)O[C@@H]2C1CC1 | x | x | x | -5
CCN(CC)C(=O)CSc1nnc([C@@H](N)C(C)C)o1 | -2 | 19 | 33* | 0
Cc1ccc(NC2=C/C(=N/S(=O)(=O)c3cccs3)c3ccccc3C2=O)cc1C | 0 | -2 | 19* | -1
Brc1cccc(-c2cnco2)c1 | 0 | 2 | 18* | -1
CC(C)[C@H](NC(=O)[C@H](CCCN=C(N)N)NC(=O)NC(Cc1ccccc1)C(=O)O)C(=O)NC(C=O)CCCN=C(N)N (some centres not stated) | x | -6 | 112* | 10
O=C(COC(=O)CNC(=O)c1ccc(Cl)cc1Cl)Nc1ccc(N2CCOCC2)cc1 | x | -6 | 17* | -1
CCN(CC)Cc1cc(Nc2c3ccccc3nc3c4ccccc4n(C)c23)cc(CN(CC)CC)c1O | x | x | x | -12
O=C(CSc1nnnn1-c1ccc2c(c1)OCCO2)OC1CCCCC1 | 15 | -26 | 78* | 4
Cc1cc(C)n(C(=O)/C(C#N)=N\Nc2ccccc2[N+](=O)[O-])n1 | -5 | 9 | 2 | -11
Cc1ccc(/C=C/C(=O)N2CCN(S(=O)(=O)c3c(C)c(C)cc(C)c3C)CC2)o1 | 1 | 12 | 43* | 0
Cc1cc(C(=O)O)ccc1-c1ccc(/C=C2\SC(=O)N(CC(=O)Nc3ccc4c(c3)OCO4)C2=O)o1 | 5 | 82* | x | 13
CN(C)c1ccc(Cl)cc1N | 0 | 14 | -3 | 1
CCCCNCCCOc1cc(Cl)ccc1Cl | 7 | 7 | -3 | -21
Cc1ccc(OCCOCCN2CCN(C)CC2)c([N+](=O)[O-])c1 | 2 | 18 | 18* | 4
COCCCNC(=O)c1cccn2c(=O)c3cc4ccccc4cc3nc12 | 85* | 73 | -1 | 10
COC(=O)CN(C#N)c1nc(OC)nc(N(C)C)n1 | -1 | -4 | 40* | 5
CCOC(=O)c1c2c(n(C)c1C)C(=O)C(=O)c1ccc(Br)cc1-2 | x | x | 66* | -3
Cc1ccccc1S(=O)(=O)NC(=O)C1(C)CCN1C(=O)Cc1ccc(C(C)(C)C)cc1 (configuration not stated) | -2 | x | x | 8
CSc1ccc(-c2cc(=O)c3ccccc3o2)cc1 | x | 54* | 1 | -8
COc1cccc(CN(C)[C@H]2C[C@H]3c4[nH]c5ccccc5c4CCN3C[C@H]2[C@H](C)O)c1OC | x | x | x | -6
SMILES | NSD2 inh | UBC9 SUMO inh | CTSL1 counter | TDP2 absorb
Cn1cccc1/C=C1\SC(=S)N(NC(=O)c2ccccc2O)C1=O | x | -12 | 6 | 11
Cc1cccc(C)c1NC(=O)CN(C)C(=O)CN1C(=O)NC(C)(C)C1=O | -2 | x | x | -1
O=C1NCCN1C(=O)c1ccco1 | -2 | 0 | 21* | 6
Cc1ccc(N=C2NC(=O)/C(=C/C=C/c3ccco3)S2)cc1 | 0 | 46 | 0 | 5
Cc1nn(CC(=O)Nc2nnc(CC(=O)N3CCCC3)s2)c(=O)c2ccccc12 | 4 | 11 | 4 | -9
CC1=Nc2nc(N3CCCCC3)c(C#N)c3c4c(nc(c23)N1)N(c1ccc(C(C)C)cc1)C(=O)C4 | 0 | 60* | 3 | 1
CCc1cc(C(=O)N(CCCOC)c2c(N)n(Cc3ccccc3)c(=O)[nH]c2=O)sc1C | -10 | x | 2 | 3
